# Laboratory results from ChEMBL document CHEMBL3352534, “A prodrug strategy for the oral delivery of a poorly soluble HCV NS5B thumb pocket 1 polymerase inhibitor using self-emulsifying drug delivery systems (SEDDS)” (Bioorg Med Chem Lett, 2015).
# How the values were obtained:
# Rattus norvegicus [1] = assay: AUC in rat plasma assessed as (E)-3-(4-(1-(2-(5-chloropyrimidin-2-yl)-3-cyclopentyl-1-methyl-1H-indole-6-carboxamido)cyclobutanecarboxamido)-2-ethoxyphenyl)acrylic acid at 10 mg/kg, po using 0.5% Methyl cellulose, 0.3% Tween-80, 1% N-methylpyrrolidone in water vehicle; type: ADME, organism-based; set-up: dose 10 mg/kg, route oral; settings: in vivo
# Procedure, shortened: (§1)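 Fasted rats were given a single 10 mg/kg oral dose, with n = 3 per dose and route. Plasma was extracted by solid-phase extraction. Analysis used HPLC with diode-array UV (200–400 nm, peak height at best S/N) or LC/MS. Calibration standards were made in blank plasma, with LOQ 7–14 ng/mL. Parameters came from noncompartmental analysis.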
# Rattus norvegicus [2] = assay: Cmax in rat plasma at 10 mg/kg, po using 0.5% Methyl cellulose, 0.3% Tween-80, 1% N-methylpyrrolidone in water vehicle; type: ADME, organism-based; set-up: dose 10 mg/kg, route oral; settings: in vivo, BLD = below limit of detection; procedure, shortened: as §1
# Liver microsome [3] = assay: Prodrug conversion in human liver microsomes assessed as half life
# Rattus norvegicus [4] = assay: Cmax in rat plasma assessed as (E)-3-(4-(1-(2-(5-chloropyrimidin-2-yl)-3-cyclopentyl-1-methyl-1H-indole-6-carboxamido)cyclobutanecarboxamido)-2-ethoxyphenyl)acrylic acid at 10 mg/kg, po using 0.5% Methyl cellulose, 0.3% Tween-80, 1% N-methylpyrrolidone in water vehicle; type: ADME, organism-based; set-up: dose 10 mg/kg, route oral; settings: in vivo; procedure, shortened: as §1
# Rattus norvegicus [5] = assay: AUC in rat plasma at 10 mg/kg, po using 0.5% Methyl cellulose, 0.3% Tween-80, 1% N-methylpyrrolidone in water vehicle; type: ADME, organism-based; set-up: dose 10 mg/kg, route oral; settings: in vivo, BLD = below limit of detection; procedure, shortened: as §1
# [6] = Solubility of the compound at pH 6.8; type: physicochemical; settings: buffer
# Liver microsome [7] = assay: Prodrug conversion in rat liver microsomes assessed as half life
# Rattus norvegicus [8] = assay: AUC in rat plasma at 10 mg/kg, po using 10.6% PEG400, 5.4% Cremophor EL, 2.6% Labrasol, 1.4% Capmul MCM in water (80%) vehicle; type: ADME, organism-based; set-up: dose 10 mg/kg, route oral; settings: in vivo, BLD = below limit of detection; procedure, shortened: as §1
# Rattus norvegicus [9] = assay: (§2) Cmax in rat plasma at 10 mg/kg, po using 10.6% PEG400, 5.4% Cremophor EL, 2.6% Labrasol, 1.4% Capmul MCM in water (80%) vehicle; type: ADME, organism-based; set-up: dose 10 mg/kg, route oral; settings: in vivo, BLD = below limit of detection; procedure, shortened: as §1
# [10] = Prodrug solubility in solutol; type: ADME
# [11] = Dissociation constant, pKa of the compound; type: physicochemical
# [12] = Prodrug solubility in capmul; type: ADME
# Rattus norvegicus [13] = assay: Cmax in rat plasma assessed as (E)-3-(4-(1-(2-(5-chloropyrimidin-2-yl)-3-cyclopentyl-1-methyl-1H-indole-6-carboxamido)cyclobutanecarboxamido)-2-ethoxyphenyl)acrylic acid at 10 mg/kg, po using 10.6% PEG400, 5.4% Cremophor EL, 2.6% Labrasol, 1.4% Capmul MCM in water (80%) vehicle; type: ADME, organism-based; set-up: dose 10 mg/kg, route oral; settings: in vivo; procedure, shortened: as §1
# Rattus norvegicus [14] = assay: AUC in rat plasma assessed as (E)-3-(4-(1-(2-(5-chloropyrimidin-2-yl)-3-cyclopentyl-1-methyl-1H-indole-6-carboxamido)cyclobutanecarboxamido)-2-ethoxyphenyl)acrylic acid at 10 mg/kg, po using 10.6% PEG400, 5.4% Cremophor EL, 2.6% Labrasol, 1.4% Capmul MCM in water (80%) vehicle; type: ADME, organism-based; set-up: dose 10 mg/kg, route oral; settings: in vivo; procedure, shortened: as §1
# [15] = Prodrug solubility in Labrasol; type: ADME
# Intestine = assay: Prodrug conversion in rat intestinal microsomes assessed as half life
# Plasma [16] = assay: Prodrug conversion in human plasma assessed as half life
# [17] = Prodrug conversion in human intestinal microsomes assessed as half life
# Plasma [18] = assay: Prodrug conversion in rat plasma assessed as half life; type: ADME, cell-free
# Procedure, shortened: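 Rat plasma (from centrifuged whole blood) was incubated with 2 µM compound at 37 °C. Samples were quenched 1:3 with acetonitrile/methanol 1:1, centrifuged and analysed by HPLC-PDA. Half-life was taken as 0.693/first-order rate of loss of the starting compound.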
# [19] = Prodrug conversion in simulated gastric fluid assessed as half life; type: ADME; settings: simulated gi fluid
# Procedure, shortened: (§3)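 Incubations used 2 µM compound at 37 °C in either SGF (0.2% NaCl/HCl, pH 1.2, pepsin 3.2 mg/mL) or SIF (KH2PO4/NaOH, pH 7.5, pancreatin 10 mg/mL). Samples were quenched 1:2 with acetonitrile/methanol 1:1 and analysed by HPLC. t1/2 = 0.693/first-order disappearance rate.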
# [20] = Prodrug conversion in simulated intestinal fluid assessed as half life; type: ADME; settings: simulated gi fluid; procedure, shortened: as §3
# Canis familiaris [21] = assay: AUC in dog assessed as (E)-3-(4-(1-(2-(5-chloropyrimidin-2-yl)-3-cyclopentyl-1-methyl-1H-indole-6-carboxamido)cyclobutanecarboxamido)-2-ethoxyphenyl)acrylic acid at 10 mg/kg using 10.6% PEG400, 5.4% Cremophor EL, 2.6% Labrasol, 1.4% Capmul MCM in water (80%) vehicle; type: ADME, organism-based, Canis lupus familiaris, Plasma; set-up: dose 10 mg/kg; settings: in vivo
# [22] = AUC in dog at 10 mg/kg, po using 10.6% PEG400, 5.4% Cremophor EL, 2.6% Labrasol, 1.4% Capmul MCM in water (80%) vehicle; type: ADME, organism-based, Canis lupus familiaris; set-up: dose 10 mg/kg, route oral; settings: plasma
# Rhesus monkey [23] = assay: AUC in monkey assessed as (E)-3-(4-(1-(2-(5-chloropyrimidin-2-yl)-3-cyclopentyl-1-methyl-1H-indole-6-carboxamido)cyclobutanecarboxamido)-2-ethoxyphenyl)acrylic acid at 10 mg/kg using 10.6% PEG400, 5.4% Cremophor EL, 2.6% Labrasol, 1.4% Capmul MCM in water (80%) vehicle; type: ADME, organism-based, Macaca mulatta, Plasma; set-up: dose 10 mg/kg; settings: in vivo
# [24] = as §2; type: ADME, organism-based; set-up: dose 10 mg/kg, route oral; settings: plasma; procedure, shortened: as §1
# Rattus norvegicus [25] = assay: Half life in rat assessed as (E)-3-(4-(1-(2-(5-chloropyrimidin-2-yl)-3-cyclopentyl-1-methyl-1H-indole-6-carboxamido)cyclobutanecarboxamido)-2-ethoxyphenyl)acrylic acid at 2 mg/kg, iv; type: ADME, organism-based; set-up: dose 2 mg/kg, route intravenous; settings: in vivo
# Procedure, shortened: (§4)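 Overnight-fasted rats received 2 mg/kg IV in 70% PEG400:30% water, n = 3. Plasma parent drug was quantified after solid-phase extraction by HPLC-UV or LC/MS against blank-plasma calibration standards (LOQ 7–14 ng/mL). Noncompartmental analysis gave the PK parameters.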
# Rattus norvegicus [26] = assay: Mean residence time in rat assessed as (E)-3-(4-(1-(2-(5-chloropyrimidin-2-yl)-3-cyclopentyl-1-methyl-1H-indole-6-carboxamido)cyclobutanecarboxamido)-2-ethoxyphenyl)acrylic acid at 2 mg/kg, iv; type: ADME, organism-based; set-up: dose 2 mg/kg, route intravenous; settings: in vivo; procedure, shortened: as §4
# Rattus norvegicus [27] = assay: AUC in rat assessed as (E)-3-(4-(1-(2-(5-chloropyrimidin-2-yl)-3-cyclopentyl-1-methyl-1H-indole-6-carboxamido)cyclobutanecarboxamido)-2-ethoxyphenyl)acrylic acid at 2 mg/kg, iv; type: ADME, organism-based, Plasma; set-up: dose 2 mg/kg, route intravenous; settings: in vivo; procedure, shortened: as §4
# Rattus norvegicus [28] = assay: Volume of distribution at steady state in rat assessed as (E)-3-(4-(1-(2-(5-chloropyrimidin-2-yl)-3-cyclopentyl-1-methyl-1H-indole-6-carboxamido)cyclobutanecarboxamido)-2-ethoxyphenyl)acrylic acid at 2 mg/kg, iv; type: ADME, organism-based; set-up: dose 2 mg/kg, route intravenous; settings: in vivo; procedure, shortened: as §4
# Rattus norvegicus [29] = assay: Oral bioavailability in rat assessed as (E)-3-(4-(1-(2-(5-chloropyrimidin-2-yl)-3-cyclopentyl-1-methyl-1H-indole-6-carboxamido)cyclobutanecarboxamido)-2-ethoxyphenyl)acrylic acid at 10 mg/kg using 10.6% PEG400, 5.4% Cremophor EL, 2.6% Labrasol, 1.4% Capmul MCM in water (80%) vehicle; type: ADME, organism-based; settings: in vivo
# [30] = Prodrug solubility in PEG400; type: ADME
# Canis familiaris [31] = assay: Oral bioavailability in dog assessed as (E)-3-(4-(1-(2-(5-chloropyrimidin-2-yl)-3-cyclopentyl-1-methyl-1H-indole-6-carboxamido)cyclobutanecarboxamido)-2-ethoxyphenyl)acrylic acid at 10 mg/kg using 10.6% PEG400, 5.4% Cremophor EL, 2.6% Labrasol, 1.4% Capmul MCM in water (80%) vehicle; type: ADME, organism-based, Canis lupus familiaris; settings: in vivo
# Rhesus monkey [32] = assay: Oral bioavailability in monkey assessed as (E)-3-(4-(1-(2-(5-chloropyrimidin-2-yl)-3-cyclopentyl-1-methyl-1H-indole-6-carboxamido)cyclobutanecarboxamido)-2-ethoxyphenyl)acrylic acid at 10 mg/kg using 10.6% PEG400, 5.4% Cremophor EL, 2.6% Labrasol, 1.4% Capmul MCM in water (80%) vehicle; type: ADME, organism-based, Macaca mulatta; settings: in vivo
SMILES,t1/2 (Liver microsome [3]),t1/2 (Liver microsome [7]),AUC (Rattus norvegicus [8]),Cmax (Rattus norvegicus [9]),solubility [10],pKa [11],solubility [12],Cmax (Rattus norvegicus [13]),AUC (Rattus norvegicus [14]),solubility [15],t1/2 (Plasma [18]),other results
CCOc1cc(NC(=O)C2(NC(=O)c3ccc4c(C5CCCC5)c(-c5ncc(Cl)cn5)n(C)c4c3)CCC2)ccc1/C=C/C(=O)OCOP(=O)(O)OC(C)(C)C,1.48 h,0.13 h,,,,,,,,,,AUC (Rattus norvegicus [1]): 0.49 µM·h; Cmax (Rattus norvegicus [2]): BLD; Cmax (Rattus norvegicus [4]): 80 nM; AUC (Rattus norvegicus [5]): BLD; solubility [6]: 0.781 mg/mL
CCOc1cc(NC(=O)C2(NC(=O)c3ccc4c(C5CCCC5)c(-c5ncc(Cl)cn5)n(C)c4c3)CCC2)ccc1/C=C/C(=O)OCCN1CCCC1,,,BLD,BLD,< 100 mg/mL,7.7,< 60 mg/mL,1100 nM,6.5 µM·h,< 60 mg/mL,,
CCOc1cc(NC(=O)C2(NC(=O)c3ccc4c(C5CCCC5)c(-c5ncc(Cl)cn5)n(C)c4c3)CCC2)ccc1/C=C/C(=O)OCC(=O)N(C)C,,,BLD,,> 200 mg/mL,,> 100 mg/mL,9200 nM,38.5 µM·h,> 200 mg/mL,1.43 h,AUC (Canis familiaris [21]): 11.5 µM·h; AUC [22]: 0.69 µM·h; AUC (Rhesus monkey [23]): 26 µM·h; Cmax [24]: 20 nM; t1/2 (Rattus norvegicus [25]): 2.1 h; MRT (Rattus norvegicus [26]): 2.8 h; AUC (Rattus norvegicus [27]): 10.5 µM·h; Vdss (Rattus norvegicus [28]): 0.73 L/kg; F (Rattus norvegicus [29]): 38%; solubility [30]: > 200 mg/mL; F (Canis familiaris [31]): 4%; F (Rhesus monkey [32]): 35%

# More lines, main results first:
t1/2 (Liver microsome [3]),t1/2 (Liver microsome [7]),AUC (Rattus norvegicus [8]),Cmax (Rattus norvegicus [9]),solubility [10],pKa [11],solubility [12],Cmax (Rattus norvegicus [13]),AUC (Rattus norvegicus [14]),solubility [15],t1/2 (Plasma [18]),SMILES,other results
0.8 h,0.733 h,BLD,BLD,< 15 mg/mL,,< 15 mg/mL,4000 nM,19.3 µM·h,< 30 mg/mL,1.83 h,CCOc1cc(NC(=O)C2(NC(=O)c3ccc4c(C5CCCC5)c(-c5ncc(Cl)cn5)n(C)c4c3)CCC2)ccc1/C=C/C(=O)OCC(=O)N1CCOCC1,t1/2 (Intestine): 1.27 h; t1/2 (Plasma [16]): > 5 h; t1/2 [17]: 3.42 h; t1/2 [19]: 0.85 h; t1/2 [20]: 3.17 h
1.85 h,0.217 h,BLD,BLD,< 100 mg/mL,7.7,,1200 nM,7.9 µM·h,< 100 mg/mL,,CCOc1cc(NC(=O)C2(NC(=O)c3ccc4c(C5CCCC5)c(-c5ncc(Cl)cn5)n(C)c4c3)CCC2)ccc1/C=C/C(=O)OCCN1CCN(C)CC1,
